Assay results as given in ChEMBL document CHEMBL1128256, “Synthesis, biological evaluation, and structure analysis of a series of new 1,5-anhydrohexitol nucleosides” (J Med Chem, 1995).
Values after ≈ are worked out from the molar mass of the structure shown.

Columns and labels:
E6SM [1] = assay: Tested for the minimum inhibitory concentration required to reduce herpes simplex virus type 2 (HSV-2) strain G induced cytopathogenicity by 50%; type: functional; conditions: Homo sapiens
Method in brief: (§1)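 Inhibition of virus-induced cytopathogenicity in human embryonic skin-muscle (E6SM) fibroblasts seeded in 96-well trays. Viruses were HSV-1 (KOS, F, McIntyre), TK- HSV-1 B2006, TK-/TK+ HSV-1 clinical isolate VMW-1837 and HSV-2 (G, 196, Lyons). […] MCC is the lowest concentration giving microscopically detectable alteration of normal cell morphology; highest concentration tested was 400 µg/mL.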

E6SM [2] = assay: Tested for the minimum inhibitory concentration required to reduce herpes simplex virus type 2 (HSV-2) strain 196 induced cytopathogenicity by 50%; type: functional; conditions: Homo sapiens; method in brief: as §1
HEL [3] = assay: Tested for the cytotoxic concentration, required to reduce cell growth by 50% in human embryonic lung (HEL) cells; type: functional
Method in brief: (§2)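 Virus plaque formation assay in human embryonic lung (HEL) cells seeded in 96-well trays. Targets were TK+ VZV (Oka, YS), TK- VZV (07/1, YS/R) and CMV (AD169, Davis). Value is the concentration that reduces plaque number by 50%. Cytotoxicity in HEL cells was taken as the concentration that reduces cell growth by 50%.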

HEL [4] = assay: Tested for the inhibitory concentration required to reduce thymidine kinase deficient Varicella-Zoster virus (TK-VZV) strain YS/R plaque formation by 50%; type: functional, cell-based; conditions: Homo sapiens; method in brief: as §2
E6SM [5] = assay: Tested for the minimum inhibitory concentration required to reduce herpes simplex virus type 2 (HSV-2) strain Lyons induced cytopathogenicity by 50%; type: functional; conditions: Homo sapiens; method in brief: as §1
HEL [6] = assay: Tested for the inhibitory concentration required to reduce cytomegalovirus (CMV) strain Davis plaque formation by 50%; type: functional, cell-based; conditions: Homo sapiens; method in brief: as §2
E6SM [7] = assay: Tested for the minimum inhibitory concentration required to reduce herpes simplex virus type 1 (HSV-1) strain F induced cytopathogenicity by 50%.; type: functional; conditions: Homo sapiens; method in brief: as §1
E6SM [8] = assay: Tested for the minimum cytotoxic concentration required to cause a microscopically detectable alteration of normal cell morphology in human embryonic skin muscle (E6SM) fibroblast cell cultures; type: functional
Method in brief: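 Cytotoxicity in human embryonic skin-muscle (E6SM) fibroblasts seeded in 96-well trays, scored microscopically as altered normal cell morphology. Tested up to 400 µg/mL.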

E6SM [9] = assay: Tested for the minimum inhibitory concentration required to reduce herpes simplex virus type 1 (HSV-1) strain McIntyre induced cytopathogenicity by 50%; type: functional; conditions: Homo sapiens; method in brief: as §1
HEL [10] = assay: Tested for the inhibitory concentration required to reduce TK+varicella-zoster virus (TK+ VZV) strain OKA plaque formation by 50%; type: functional, cell-based; conditions: Homo sapiens; method in brief: as §2
HEL [11] = assay: Tested for the inhibitory concentration required to reduce TK+ Varicella-Zoster virus (TK+VZV) strain YS plaque formation by 50%; type: functional, cell-based; conditions: Homo sapiens; method in brief: as §2
E6SM [12] = assay: Tested for the minimum inhibitory concentration required to reduce thymidine kinase deficient herpes simplex virus type 1 (TK- HSV-1) strain B2006 induced cytopathogenicity by 50%; type: functional; conditions: Homo sapiens; method in brief: as §1
HEL [13] = assay: Tested for the inhibitory concentration required to reduce cytomegalovirus (CMV) strain AD-169 plaque formation by 50%; type: functional, cell-based; conditions: Homo sapiens; method in brief: as §2
HEL [14] = assay: Tested for the inhibitory concentration required to reduce thymidine kinase deficient Varicella-Zoster virus (TK-VZV) strain 07/1 plaque formation by 50%; type: functional, cell-based; conditions: Homo sapiens; method in brief: as §2
E6SM [15] = assay: Tested for the minimum inhibitory concentration required to reduce herpes simplex virus type 1 (HSV-1) strain KOS induced cytopathogenicity by 50%; type: functional; conditions: Homo sapiens; method in brief: as §1
E6SM [16] = assay: Tested for the minimum inhibitory concentration required to reduce herpes simplex virus type 1 (TK/ TK+HSV-1) strain VMW-1837 induced cytopathogenicity by 50%; type: functional; conditions: Homo sapiens; method in brief: as §1
HEL [17] = assay: Tested for the inhibitory concentration required to reduce thymidine kinase deficient Varicella-Zoster virus (TK- VZV) strain 07/1 plaque formation by 50%.; type: functional, cell-based; conditions: Homo sapiens
HEL [18] = assay: Tested for the inhibitory concentration required to reduce cytomegalovirus (CMV) strain AD-169 plaque formation by 50%.; type: functional, cell-based; conditions: Homo sapiens; method in brief: as §2
E6SM [19] = assay: Tested for the minimum inhibitory concentration required to reduce herpes simplex virus type 2 (HSV-2) strain 196 induced cytopathogenicity by 50%.; type: functional; conditions: Homo sapiens; method in brief: as §1
E6SM [20] = assay: Tested for the minimum inhibitory concentration required to reduce herpes simplex virus type 1 (TK- / TK + HSV-1) strain VMW-1837 induced cytopathogenicity by 50%.; type: functional; conditions: Homo sapiens; method in brief: as §1
E6SM [21] = assay: Tested for the minimum cytotoxic concentration required to cause a microscopically detectable alteration of normal cell morphology in human embryonic skin muscle (E6SM) fibroblast cell cultures.; type: functional; method in brief: as §1
E6SM [22] = assay: Tested for the minimum inhibitory concentration required to reduce thymidine kinase deficient herpes simplex virus type 1 (TK- HSV-1) strain B2006 induced cytopathogenicity by 50%.; type: functional; conditions: Homo sapiens; method in brief: as §1
HEL [23] = assay: Tested for the inhibitory concentration required to reduce thymidine kinase plus Varicella-Zoster virus (TK+ VZV) strain YS plaque formation by 50%; type: functional, cell-based; conditions: Homo sapiens; method in brief: as §2
E6SM [24] = assay: Tested for the minimum inhibitory concentration required to reduce herpes simplex virus type 2 (HSV-2) strain G induced cytopathogenicity by 50%.; type: functional; conditions: Homo sapiens; method in brief: as §1
E6SM [25] = assay: Tested for the minimum inhibitory concentration required to reduce herpes simplex virus type 1 (HSV-1) strain McIntyre induced cytopathogenicity by 50%.; type: functional; conditions: Homo sapiens; method in brief: as §1
E6SM [26] = assay: Tested for the minimum inhibitory concentration required to reduce herpes simplex virus type 1 (HSV-1) strain KOS induced cytopathogenicity by 50%.; type: functional; conditions: Homo sapiens; method in brief: as §1
E6SM [27] = assay: Tested for the minimum inhibitory concentration required to reduce herpes simplex virus type 2 (HSV-2) strain Lyons induced cytopathogenicity by 50%.; type: functional; conditions: Homo sapiens; method in brief: as §1
HEL [28] = assay: Tested for the cytotoxic concentration, required to reduce cell growth by 50% in human embryonic lung (HEL) cells.; type: functional; method in brief: as §2
HEL [29] = assay: Tested for the inhibitory concentration required to reduce cytomegalovirus (CMV) strain Davis plaque formation by 50%.; type: functional, cell-based; conditions: Homo sapiens; method in brief: as §2
HEL [30] = assay: Tested for the inhibitory concentration required to reduce thymidine kinase deficient Varicella-Zoster virus (TK- VZV) strain YS/R plaque formation by 50%.; type: functional, cell-based; conditions: Homo sapiens
HEL [31] = assay: Tested for the inhibitory concentration required to reduce thymidine kinase plus Varicella-Zoster virus (TK+ VZV) strain OKA plaque formation by 50%.; type: functional, cell-based; conditions: Homo sapiens; method in brief: as §2
E6SM [32] = assay: Tested for the minimum inhibitory concentration required to reduce herpes simplex virus type 1 (TK+ / TK- HSV-1) strain VMW-1837 induced cytopathogenicity by 50%.; type: functional; conditions: Homo sapiens; method in brief: as §1
HEL [33] = assay: Tested for the inhibitory concentration required to reduce TK+ Varicella-Zoster virus (TK+ VZV) strain OKA plaque formation by 50%.; type: functional, cell-based; conditions: Homo sapiens
HEL [34] = assay: Tested for the inhibitory concentration required to reduce TK+ Varicella-Zoster virus (TK+ VZV) strain YS plaque formation by 50%; type: functional, cell-based; conditions: Homo sapiens

SMILES: OCC1OCC(n2cnc3c(O)ncnc32)CC1O (stereo not drawn)
- MIC (E6SM [1]): > 400 µg/mL
- MIC (E6SM [2]): 300 µg/mL (≈ 1130 µM)
- CC50 (HEL [3]): > 50 µg/mL
- IC50 (HEL [4]): > 40 µg/mL
- MIC (E6SM [5]): 300 µg/mL (≈ 1130 µM)
- IC50 (HEL [6]): > 40 µg/mL
- MIC (E6SM [7]): 300 µg/mL (≈ 1130 µM)
- MCC (E6SM [8]): > 400 µg/mL
- MIC (E6SM [9]): > 400 µg/mL
- IC50 (HEL [10]): > 40 µg/mL
- IC50 (HEL [11]): 25 µg/mL (≈ 93.9 µM)
- MIC (E6SM [12]): > 400 µg/mL
- IC50 (HEL [13]): > 40 µg/mL
- IC50 (HEL [14]): > 40 µg/mL
- MIC (E6SM [15]): > 400 µg/mL
- MIC (E6SM [16]): 300 µg/mL (≈ 1130 µM)

SMILES: O=c1ccn(C2COC(CO)C(O)C2)c(=O)[nH]1 (stereo not drawn)
- IC50 (HEL [17]): > 40 µg/mL
- IC50 (HEL [18]): > 40 µg/mL
- MIC (E6SM [19]): > 400 µg/mL
- MIC (E6SM [20]): > 400 µg/mL
- MCC (E6SM [21]): > 400 µg/mL
- MIC (E6SM [7]): > 400 µg/mL
- MIC (E6SM [22]): > 400 µg/mL
- IC50 (HEL [23]): > 40 µg/mL
- MIC (E6SM [24]): > 400 µg/mL
- MIC (E6SM [25]): > 400 µg/mL
- MIC (E6SM [26]): > 400 µg/mL
- MIC (E6SM [27]): > 400 µg/mL
- CC50 (HEL [28]): > 50 µg/mL
- IC50 (HEL [29]): > 40 µg/mL
- IC50 (HEL [30]): > 40 µg/mL
- IC50 (HEL [31]): > 40 µg/mL

SMILES: O=c1[nH]c(=O)n(C2COC(CO)C(O)C2)cc1F (stereo not drawn)
- IC50 (HEL [17]): > 40 µg/mL
- IC50 (HEL [18]): > 40 µg/mL
- MIC (E6SM [19]): > 400 µg/mL
- MCC (E6SM [21]): > 400 µg/mL
- MIC (E6SM [7]): > 400 µg/mL
- MIC (E6SM [32]): 300 µg/mL (≈ 1150 µM)
- MIC (E6SM [22]): > 400 µg/mL
- MIC (E6SM [24]): > 400 µg/mL
- MIC (E6SM [25]): > 400 µg/mL
- MIC (E6SM [26]): > 400 µg/mL
- IC50 (HEL [33]): 40 µg/mL (≈ 154 µM)
- MIC (E6SM [27]): > 400 µg/mL
- CC50 (HEL [28]): > 50 µg/mL
- IC50 (HEL [29]): > 40 µg/mL
- IC50 (HEL [30]): 40 µg/mL (≈ 154 µM)
- IC50 (HEL [34]): > 40 µg/mL
